Calls of active or inactive are those of the source. The calls are words filed in the database; no cut-off is given here.
Assays:
[1] = Drug uptake in 20 to 21 months old Wistar Han rat model of aged-induced memory deficit brain at 10 mg/kg, ip measured after 4 hrs; type: ADME, organism-based; details: read-out: Drug uptake
[2] = molecular target: T1, Glutamate NMDA receptor; GRIN1/GRIN2B (Homo sapiens, UniProt Q05586+Q13224); experiment: Positive allosteric modulation of recombinant human GluN1/GluN2B receptor stably expressed in HEK293 cells assessed as increase in glycine/L-glutamate-induced channel current at -70 mV holding potential by IonWork […] method; type: cell-based
How it was run: (§1)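 Stable HEK293 lines expressing GluN1/GluN2A or GluN1/GluN2B, measured by automated whole-cell patch clamp (Ionworks Barracuda). Cells were held at -70 mV and stepped to -45 mV during agonist application (EC20 L-glutamate plus 50 µM glycine). The test article was first pre-applied alone for 5 min, then co-applied with agonist to record potentiation. Concentration-response percent potentiation gave EC50 and Emax.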

[3] = Drug uptake in 20 to 21 months old Wistar Han rat model of aged-induced memory deficit brain at 1 mg/kg, ip measured after 4 hrs; type: ADME, organism-based; details: read-out: Drug uptake
Rattus norvegicus [4] = experiment: Improvement in social recognition in 20 to 21 months old Wistar Han rat model of aged-induced memory deficit assessed as reduction in time spent with familiar juvenile at 3 mg/kg, ip administered 4 hrs prior to training trial and measured after 30 mins; type: functional, organism-based
[5] = molecular target: T2, Glutamate NMDA receptor; GRIN1/GRIN2A (Homo sapiens, UniProt Q05586+Q12879); experiment: Positive allosteric modulation of recombinant human GluN1/GluN2A receptor stably expressed in HEK293 cells assessed as increase in glycine/L-glutamate-induced channel current at -70 mV holding potential by IonWork […] method relative to control; type: cell-based; how it was run: as §1
[6] = Volume of distribution at steady state in rat; type: ADME; details: in vivo, read-out: Vdss
Rattus norvegicus [7] = experiment: Improvement in social recognition in 20 to 21 months old Wistar Han rat model of aged-induced memory deficit assessed as reduction in time spent with familiar juvenile at 10 mg/kg, ip administered 4 hrs prior to training trial and measured after 30 mins; type: functional, organism-based
Rattus norvegicus [8] = experiment: Improvement in social recognition in 20 to 21 months old Wistar Han rat model of aged-induced memory deficit assessed as reduction in time spent with familiar juvenile at 1 mg/kg, ip administered 4 hrs prior to training trial and measured after 30 mins; type: functional, organism-based
[9] = Stability in human liver microsomes; type: ADME, Microsome; details: read-out: Stability
[10] = Drug uptake in 20 to 21 months old Wistar Han rat model of aged-induced memory deficit brain at 3 mg/kg, ip measured after 4 hrs; type: ADME, organism-based; details: read-out: Drug uptake
[11] = Oral bioavailability in rat; type: ADME, organism-based; details: in vivo
Hippocampus = experiment: Induction of synaptic plasticity in postnatal 120 to 150 day rat brain hippocampal slice assessed as stimulation of theta burst stimulaiton-induced field potential potentiation at 1 uM treated 20 mins prior to theta burst stimulation and measured after 60 mins by electrophysiological method; type: functional, tissue-based
[12] = Stability in rat liver microsomes; type: ADME, Microsome; details: read-out: Stability
[13] = Clearance in iv dosed rat; type: ADME, organism-based; details: in vivo
[14] = molecular target: T2, Glutamate NMDA receptor; GRIN1/GRIN2A; experiment: Positive allosteric modulation of recombinant human GluN1/GluN2A receptor stably expressed in HEK293 cells assessed as increase in glycine/L-glutamate-induced channel current at -70 mV holding potential by IonWork […] method; type: cell-based; how it was run: as §1
[15] = molecular target: T1, Glutamate NMDA receptor; GRIN1/GRIN2B; experiment: Positive allosteric modulation of recombinant human GluN1/GluN2B receptor stably expressed in HEK293 cells assessed as increase in glycine/L-glutamate-induced channel current at -70 mV holding potential by IonWork whole cell patch clamp method relative to control
[16] = Ratio of drug level in Sprague-Dawley rat brain to plasma at 2.5 mg/kg, iv measured after 1 hr; type: ADME, organism-based; details: brain and plasma, read-out: BPR
[17] = Positive allosteric modulation of recombinant dog GluN1/GluN2A receptor expressed in Xenopus laevis oocytes assessed as increase in glycine/L-glutamate-induced channel current at -80 mV holding potential by two-electrode voltage clamp method; type: cell-based; details: Canis lupus familiaris
[18] = molecular target: T2, Glutamate NMDA receptor; GRIN1/GRIN2A; experiment: Positive allosteric modulation of recombinant human GluN1/GluN2A receptor expressed in Xenopus laevis oocytes assessed as increase in glycine/L-glutamate-induced channel current at -80 mV holding potential by two-electrode voltage clamp method relative to control; type: cell-based
[19] = molecular target: T2, Glutamate NMDA receptor; GRIN1/GRIN2A; experiment: Positive allosteric modulation of recombinant human GluN1/GluN2A receptor expressed in Xenopus laevis oocytes assessed as increase in glycine/L-glutamate-induced channel current at -80 mV holding potential by two-electrode voltage clamp method; type: cell-based
[20] = molecular target: Glutamate NMDA receptor; Grin1/Grin2a (Rattus norvegicus, UniProt P35439+Q00959); experiment: Positive allosteric modulation of recombinant rat GluN1/GluN2A receptor expressed in Xenopus laevis oocytes assessed as increase in glycine/L-glutamate-induced channel current at -80 mV holding potential by two-electrode voltage clamp method; type: cell-based
[21] = Half life in rat; type: ADME; details: in vivo
[22] = molecular target: Glutamate NMDA receptor; Grin1/Grin2a (Rattus norvegicus) (UniProt P35439+Q00959); experiment: Positive allosteric modulation of recombinant rat GluN1/GluN2A receptor expressed in Xenopus laevis oocytes assessed as increase in glycine/L-glutamate-induced channel current at -80 mV holding potential by two-electrode voltage clamp method relative to control; type: cell-based
Canis lupus familiaris = species on record: Canis lupus familiaris; experiment: Positive allosteric modulation of recombinant dog GluN1/GluN2A receptor expressed in Xenopus laevis oocytes assessed as increase in glycine/L-glutamate-induced channel current at -80 mV holding potential by two-electrode voltage clamp method relative to control; type: cell-based

Row | Compound | EC50 [2] [nM] | Emax [5] [%] | Vd [6] [L/kg] | microsomal CLint [9] [µL/min/mg] | bioavailability [11] [%] | microsomal CLint [12] [µL/min/mg] | clearance [13] [mL/min/kg] | EC50 [14] [nM] | Emax [15] [%] | other results
1 | C[C@H](CCC(C)(C)O)[C@H]1CC[C@H]2[C@@H]3CC=C4C[C@@](C)(O)CC[C@]4(C)[C@H]3CC[C@]12C | 38 | 220 | 0.65 | 13 | 28 | 35 | 18.3 | 480 | 92 | concentration at 4 h [1]: 3700 nM; concentration at 4 h [3]: 400 nM; Activity (Rattus norvegicus [4]): inactive; Activity (Rattus norvegicus [7]): Active; Activity (Rattus norvegicus [8]): Active; concentration at 4 h [10]: 900 nM; Activity (Hippocampus): Active; Kp at 1 h [16]: 0.6
2 | CC(C)[C@@H](O)CC[C@@H](C)[C@H]1CC[C@H]2[C@@H]3CC=C4C[C@@H](O)CC[C@]4(C)[C@H]3CC[C@]12C | 530 | 210 | 2.5 | 10 | 9 | 52 | 98.3 | 150 | 150 | EC50 [17]: 650 nM; Emax [18]: 73%; EC50 [19]: 300 nM; EC50 [20]: 650 nM; half-life [21]: 32.4 min; Emax [22]: 180%; Emax (Canis lupus familiaris): 130%
